Bioassay records as filed in PubChem.
HCV NS3 hel inh – blocks Hepatitis C virus NS3 helicase unwinding; NS3 helicase DNA unwinding, Cy5 molecular beacon fluorescence; inhibition, % at 10.9 µM; hit rate 0.56% among 290,000;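 active = inhibition above the mean of all tested compounds plus 3 SD, set per campaign, cut at about 35% in these data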
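assay system = NS3 helicase fragment of HCV | buffer or medium = MOPS pH 6.5, MgCl2, DTT, Tween20, BSA | timing = 60 min unwinding reaction at 25 °C after ATP addition | signal = Cy5 beacon fluorescence read at start and 1 h | read-out basis = % inhibition of unwinding | control set = low DMSO, high thioflavine S at 110 µM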
FID counter – fluorescent intercalator displacement, NS3 helicase counter-screen; DNA fluorescent intercalator displacement, fluorescence; inhibition, % at 7.9 µM; hit rate 0.17% among 290,000; AID 1845; in the data active = inhibition above about 37%;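 also: higher means more ethidium bromide displaced from hairpin DNA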
IMP-1 inh-1 – inhibitors of Pseudomonas aeruginosa IMP-1 metallo-beta-lactamase; purified IMP-1, nitrocefin hydrolysis, epi-absorbance fluorescence; inhibition, % at 5.6 µM; hit rate 0.45% among 290,000; AID 1556;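 active = inhibition above the mean plus 3 SD of all compounds in the same screening run, cut at about 4.5% in these data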
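Assay system: purified recombinant IMP-1 beta-lactamase. Input: IMP-1 0.2 nM before substrate addition. Buffer or medium: Zinc- and detergent-supplemented HEPES buffer, pH 7.1. Schedule: 25 °C, 15 min preincubation, 25 min reaction. Signal: Epi-absorbance fluorescence, 480 nm excitation, 530 nm emission. Evaluation: percent inhibition from optical density relative to buffer-blank wells.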
VIM-2 inhibitor – blocks Pseudomonas aeruginosa VIM-2 metallo-beta-lactamase; purified VIM-2, nitrocefin hydrolysis, epi-absorbance fluorescence; inhibition, % at 5.6 µM; hit rate 0.89% among 290,000; AID 1527;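 active = inhibition above the mean of all tested compounds plus 3 SD, cutoff set per screening run, cut at about 7.5% in these data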;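 also: red hydrolysis product quenches plate fluorescence so inhibitors raise well fluorescence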
IMP-1 inh-2 – blocks IMP-1 metallo-beta-lactamase in VIM-2 selectivity screen; shares compounds with VIM-2 inhibitor; purified IMP-1, nitrocefin hydrolysis, epi-absorbance fluorescence; inhibition, % at 5.6 µM; 1,300 tested, under 10 active; call rule not given here
VIM-2 FRET ctr – counter-screen for VIM-2 inhibitors: epi-absorbance artifacts via FRET; shares compounds with VIM-2 inhibitor; purified VIM-2, CCF2 FRET substrate hydrolysis; inhibition, % at 5.6 µM; hit rate 23% among 1,300; AID 1857;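 active = inhibition above the mean of all tested compounds plus 3 SD, cut at about 19% in these data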
TEM-1 inh – selectivity counter-screen for VIM-2 inhibitors: E. coli TEM-1 inhibitors; shares compounds with VIM-2 inhibitor; Purified TEM-1, nitrocefin hydrolysis, epi-absorbance fluorescence; inhibition, % at 5.6 µM; hit rate 3% among 1,300; AID 1866;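 active = inhibition above that campaign's mean inhibition plus 3 SD, cut at about 0.46% in these data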
Target sequence (P62593 whole entry, looked up): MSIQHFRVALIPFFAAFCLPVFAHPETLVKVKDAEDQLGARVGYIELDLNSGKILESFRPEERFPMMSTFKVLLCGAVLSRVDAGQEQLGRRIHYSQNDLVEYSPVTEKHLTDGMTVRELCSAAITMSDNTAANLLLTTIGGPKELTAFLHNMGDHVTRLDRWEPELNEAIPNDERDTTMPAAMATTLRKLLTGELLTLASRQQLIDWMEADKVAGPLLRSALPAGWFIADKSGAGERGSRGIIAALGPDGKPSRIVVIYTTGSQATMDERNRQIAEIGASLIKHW
VIM-2 confirm 2 – confirmation of P. aeruginosa VIM-2 metallo-beta-lactamase inhibitors; purified VIM-2, nitrocefin hydrolysis, epi-absorbance; shares compounds with VIM-2 inhibitor; AID 2187; inhibition, % at 5.6 µM; hit rate 96% among 1,300;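 active = inhibition of the VIM-2 beta-lactamase enzyme above about 11% from the earlier first-round screen, limit read from the data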
Each line names hits and unclear results; the compound was inactive in the other large screens (follow-up assays come after a bar, where shown). Only some compounds are listed: those with a hit (about 1.9% of all), similar ones and a draw of the others.

S=c1[nH]nc(-c2ccco2)n1-c1cccc2ccccc12	VIM-2 inhibitor 19 | IMP-1 inh-2 inactive | VIM-2 FRET ctr 49 | TEM-1 inh inactive | VIM-2 confirm 2 32
CCCCOc1ccc(OC(=O)Nc2cc(Cl)ccc2OC)cc1	none
O=C(COc1ccc2c(-c3ccccc3)cc(=O)oc2c1)NCCCN1CCOCC1	none
Cc1cccc(C(=O)NC(=S)Nc2ccc(S(=O)(=O)N3CCN(C)CC3)cc2)c1	VIM-2 inhibitor 38 | IMP-1 inh-2 inactive | VIM-2 FRET ctr inactive | TEM-1 inh inactive | VIM-2 confirm 2 69
CCCn1cc(CN2CCC(n3nccc3NC(=O)CCOc3ccccc3)CC2)c(C)n1	none
CN1CCN(CC(=O)Nc2c(C(=O)C3CC3)oc3ccccc23)CC1	VIM-2 inhibitor 21 | IMP-1 inh-2 inactive | VIM-2 FRET ctr inactive | TEM-1 inh inactive | VIM-2 confirm 2 36
O=C(COc1ccc2c3c(c(=O)oc2c1)CCC3)NCC(O)c1ccccc1 (configuration not stated)	VIM-2 inhibitor 14 | IMP-1 inh-2 inactive | VIM-2 FRET ctr inactive | TEM-1 inh inactive | VIM-2 confirm 2 23
CCn1c(SCC(=O)N2CCC(C)CC2)nc2c(c1=O)SCC2	none
COc1ccccc1C(C(=O)NC1CCCC1)N(C(=O)c1csnn1)C1CC1 (configuration not stated)	none
CN1CCN(C(=O)CCc2nc3ccccc3c(=O)[nH]2)CC1	VIM-2 inhibitor 21 | IMP-1 inh-2 inactive | VIM-2 FRET ctr inactive | TEM-1 inh inactive | VIM-2 confirm 2 42
O=C(NC1CC1)[C@@H]1CSC2c3ccccc3C(=O)N21 (some centres not stated)	none
CC1CCC(NC(=O)C2CCC(CNS(=O)(=O)c3cccc4cccnc34)CC2)CC1 (configuration not stated)	none
CNC(=O)c1c(NC(=O)c2ccc(S(=O)(=O)N3CCCCC3C)cc2)sc2c1CCN(C)C2 (configuration not stated)	VIM-2 inhibitor 22 | IMP-1 inh-2 inactive | VIM-2 FRET ctr inactive | TEM-1 inh inactive | VIM-2 confirm 2 30
CC(C)Oc1ccc(Cn2c(-c3ccco3)n[nH]c2=S)cc1	VIM-2 inhibitor 16 | IMP-1 inh-2 inactive | VIM-2 FRET ctr 45 | TEM-1 inh inactive | VIM-2 confirm 2 27
Cc1cccc(NC(=O)CCS(=O)(=O)c2cccc3nonc23)c1C	none
O=C(CNC(=O)c1cccs1)c1ccc(Br)cc1	none
O=c1c2cccc3c2c(nn1CN1CCOCC1)-c1ccccc1-3	VIM-2 inhibitor 26 | IMP-1 inh-2 inactive | VIM-2 FRET ctr inactive | TEM-1 inh inactive | VIM-2 confirm 2 33
CCOC(=O)c1cnc2c(Cl)c(Cl)ccc2c1N1CCN(C)CC1	VIM-2 inhibitor 15 | IMP-1 inh-2 inactive | VIM-2 FRET ctr inactive | TEM-1 inh inactive | VIM-2 confirm 2 24
COC(=O)c1c(NC(=O)c2ccc(S(=O)(=O)N3CCOCC3)cc2)sc2c1CCN(C)C2	VIM-2 inhibitor 78 | IMP-1 inh-2 inactive | VIM-2 FRET ctr inactive | TEM-1 inh inactive | VIM-2 confirm 2 85
COc1ccc(Br)cc1C1CC(=O)N2CN(C)CSC2=C1C#N (configuration not stated)	none
N#CCSc1nc2cc(C(=O)N3CCC(C(N)=O)CC3)ccc2c2nc3ccccc3n12	VIM-2 inhibitor 24 | IMP-1 inh-2 inactive | VIM-2 FRET ctr inactive | TEM-1 inh inactive | VIM-2 confirm 2 40
CNc1cc(C)c(C#N)c2nc3ccccc3n12	VIM-2 inhibitor 24 | IMP-1 inh-2 inactive | VIM-2 FRET ctr inactive | TEM-1 inh inactive | VIM-2 confirm 2 35
O=c1oc2cc(O[C@@H]3OC[C@@H](O)[C@H](O)[C@H]3O)ccc2c2ccccc12	VIM-2 inhibitor 16 | IMP-1 inh-2 inactive | VIM-2 FRET ctr inactive | TEM-1 inh inactive | VIM-2 confirm 2 28
COc1ccc(OC)c(C(O)c2nc3ccccc3n2C(C)C)c1 (configuration not stated)	none
COc1ccc(NC(=O)COc2cccc3c2CCN(Cc2cccnc2)C3=O)c(OC)c1	VIM-2 inhibitor 14 | IMP-1 inh-2 inactive | VIM-2 FRET ctr inactive | TEM-1 inh inactive | VIM-2 confirm 2 23
Cn1c(N)c(C(=O)c2ccc(F)cc2F)c(=O)n(C)c1=O	none
C[C@@H]1CN(c2c(F)c(F)c3c(=O)c(C(=O)O)cn(C4CC4)c3c2F)C[C@H](C)N1	none
COc1cc(/C=C2\SC(=S)N(NS(=O)(=O)c3ccccc3)C2=O)cc(OC)c1OC	none
N#Cc1nc(-c2ccccc2)oc1NCCCn1ccnc1	VIM-2 inhibitor 26 | IMP-1 inh-2 inactive | VIM-2 FRET ctr inactive | TEM-1 inh inactive | VIM-2 confirm 2 45
O=C(NNC(=O)C1[C@H]2CCCC[C@@H]12)Nc1cccc2ccccc12 (some centres not stated)	none
COc1ccc(OC)c(C2C(C#N)=C(N)Oc3cc(N)ccc32)c1 (configuration not stated)	none
CC(=C/c1ccccc1)/C=N/n1c(-c2ccco2)n[nH]c1=S	VIM-2 inhibitor 17 | IMP-1 inh-2 inactive | VIM-2 FRET ctr 38 | TEM-1 inh inactive | VIM-2 confirm 2 23
CN1CCN(c2ccc(NC(=O)c3ccc(-c4cccc([N+](=O)[O-])c4)o3)cc2)CC1	VIM-2 inhibitor 42 | IMP-1 inh-2 inactive | VIM-2 FRET ctr inactive | TEM-1 inh inactive | VIM-2 confirm 2 64
O=C(O)c1ccccc1NS(=O)(=O)c1cccc(-n2sc3ccccc3c2=O)c1	VIM-2 inhibitor 19 | IMP-1 inh-2 inactive | VIM-2 FRET ctr inactive | TEM-1 inh inactive | VIM-2 confirm 2 17
O=C(NNS(=O)(=O)c1ccc(Br)cc1)c1cccs1	none
CN1CCN(c2ccc(NC(=O)c3ccc(-c4ccc(Cl)cc4)o3)cc2)CC1	FID counter 38, VIM-2 inhibitor 28 | IMP-1 inh-2 inactive | VIM-2 FRET ctr inactive | TEM-1 inh inactive | VIM-2 confirm 2 42
C=C(C)Cn1c(-c2cccs2)n[nH]c1=S	VIM-2 inhibitor 48 | IMP-1 inh-2 inactive | VIM-2 FRET ctr 71 | TEM-1 inh inactive | VIM-2 confirm 2 53
O=C(NC(Cc1c[nH]c2ccccc12)C(=O)NCc1ccc(F)cc1)OCc1ccccc1 (configuration not stated)	none
O=C(COc1ccc2c3c(c(=O)oc2c1)CCCC3)NCc1ccncc1	VIM-2 inhibitor 35 | IMP-1 inh-2 inactive | VIM-2 FRET ctr inactive | TEM-1 inh 3.2 | VIM-2 confirm 2 47
CN1CCN(c2ccc(NC(=O)N3CCc4ccccc43)cc2)CC1	VIM-2 inhibitor 28 | IMP-1 inh-2 inactive | VIM-2 FRET ctr inactive | TEM-1 inh inactive | VIM-2 confirm 2 40
O=S(=O)(NNc1ccc(Cl)nn1)c1ccc(F)cc1	none
NS(=O)(=O)c1ccc(CCNC(=O)C(=O)NCC2OCCN2S(=O)(=O)c2ccc(Cl)cc2)cc1 (configuration not stated)	none
O=c1c2cc(Cl)ccc2nc(-c2ccc([N+](=O)[O-])cc2)n1O	none
CN1CCN(CCCn2cnc3c(=O)oc4ccccc4c32)CC1	VIM-2 inhibitor 21 | IMP-1 inh-2 inactive | VIM-2 FRET ctr inactive | TEM-1 inh inactive | VIM-2 confirm 2 40
Cc1ccc(C(=O)NC(=S)Nc2ccc(S(=O)(=O)N3CCN(C)CC3)cc2)cc1	VIM-2 inhibitor 31 | IMP-1 inh-2 inactive | VIM-2 FRET ctr inactive | TEM-1 inh inactive | VIM-2 confirm 2 63
